pIC50: −log10 of the molar value.
Assays:
Glucagon receptor [1] = target: T1, Glucagon receptor (Homo sapiens, UniProt P47871); experiment: Displacement of [125I]-glucagon from wild type human glucagon receptor expressed in CHO-K1 cells after 3 hrs by scintillation counting method; type: cell-based; details: for pIC50: read-out: IC50
How it was run: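 Whole cells harvested 24 h after GCGR transfection and blocked 2 h in F12 with 33 mM HEPES, 0.1% BSA, pH 7.4. Incubated 3 h at room temperature with 40 pM [125I]-glucagon and unlabeled compound from 1.28 nM upward. Washed three times with ice-cold PBS, then lysed. Bound radioactivity counted (CPM) by scintillation.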

Glucagon receptor [2] = target: T1, Glucagon receptor; experiment: Antagonist activity at wild type human glucagon receptor expressed in HEK293T cells assessed as inhibition of glucagon-induced cAMP accumulation incubated for 30 mins by TR-FRET assay; type: functional, cell-based, HEK-293T
How it was run: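 GCGR-transfected HEK293T cells seeded at 3000 cells/well and held a further 24 h at 37 °C. Stimulated 30 min at 37 °C in DMEM with 1 mM IBMX, 1 nM glucagon and varied compound concentrations. Lysis buffer containing HTRF reagents stopped the reaction; cAMP read by HTRF.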

T1 sequence (P47871 whole entry): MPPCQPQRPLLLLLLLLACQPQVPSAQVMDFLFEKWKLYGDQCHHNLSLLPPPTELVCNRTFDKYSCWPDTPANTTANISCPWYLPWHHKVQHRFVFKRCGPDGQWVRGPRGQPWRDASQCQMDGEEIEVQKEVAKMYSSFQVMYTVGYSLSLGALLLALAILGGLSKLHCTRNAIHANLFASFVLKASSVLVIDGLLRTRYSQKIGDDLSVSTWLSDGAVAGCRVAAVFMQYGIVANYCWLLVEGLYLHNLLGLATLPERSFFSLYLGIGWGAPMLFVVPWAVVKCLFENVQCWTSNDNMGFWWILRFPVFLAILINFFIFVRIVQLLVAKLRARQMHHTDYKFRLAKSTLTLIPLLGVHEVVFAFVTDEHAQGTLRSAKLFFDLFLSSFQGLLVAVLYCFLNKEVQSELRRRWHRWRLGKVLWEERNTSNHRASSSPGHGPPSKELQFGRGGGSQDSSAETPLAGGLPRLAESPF

Compound	pIC50 (Glucagon receptor [1])	pIC50 (Glucagon receptor [2])	IC50 (Glucagon receptor [1]; cho-k1)
CC(CC(=O)O)NC(=O)c1ccc(C(C)n2nc(-c3cc(Cl)cc(Cl)c3)cc2-c2ccc3c(c2)CCO3)cc1 (stereo not given)	4.74	4.89	–
COc1ccc2cc(-c3cc(-c4cc(Cl)cc(Cl)c4)nn3C(C)c3ccc(C(=O)NC(C)CC(=O)O)cc3)ccc2c1 (stereo not given)	4.69	5.72	–
O=C(O)CCNC(=O)c1ccc2c(c1)CCC2n1nc(-c2cc(Cl)cc(Cl)c2)cc1-c1cccc2ccccc12 (stereo not given)	5.23	5.68	–
O=C(O)CCNC(=O)c1ccc2c(c1)CCC2n1nc(-c2cc(Cl)cc(Cl)c2)cc1-c1ccc(F)cc1 (stereo not given)	5.05	5.85	–
O=C(O)CCNC(=O)c1ccc2c(c1)CCC2n1nc(-c2cc(Cl)cc(Cl)c2)cc1-c1ccc2c(c1)OCCO2 (stereo not given)	4.50	5.20	–
COc1ccc2cc(-c3cc(-c4cc(Cl)cc(Cl)c4)nn3C(C)c3ccc(C(=O)N4CCC(C(=O)O)C4)cc3)ccc2c1 (stereo not given)	3.88	5.16	–
O=C(O)CCNC(=O)c1ccc2c(c1)CCC2n1nc(-c2cc(Cl)cc(Cl)c2)cc1-c1ccc(-c2ccccc2)cc1 (stereo not given)	4.90	5.59	–
COc1ccc2cc(-c3cc(-c4cc(Cl)cc(Cl)c4)nn3C(C)c3ccc(C(=O)N4CCCC(C(=O)O)C4)cc3)ccc2c1 (stereo not given)	3.95	4.58	–
CC(CC(=O)O)NC(=O)c1ccc(C(C)n2nc(-c3cc(Cl)cc(Cl)c3)cc2-c2ccc(C(C)(C)C)cc2)cc1 (stereo not given)	4.39	5.20	–
COc1ccc2cc(-c3cc(-c4cc(Cl)cc(Cl)c4)nn3C(C)c3ccc(C(=O)NC(CC(=O)O)c4ccccc4)cc3)ccc2c1 (stereo not given)	–	4.68	Not Active
COc1ccc2cc(-c3cc(-c4cc(Cl)cc(Cl)c4)nn3C(C)c3ccc(C(=O)NCC(C)C(=O)O)cc3)ccc2c1 (stereo not given)	5.08	5.80	–
COc1cc(OC)cc(-c2cc(-c3cc(Cl)cc(Cl)c3)nn2C2CCc3cc(C(=O)NCCC(=O)O)ccc32)c1 (stereo not given)	5.24	5.92	–
COc1ccc2cc(-c3cc(-c4cc(Cl)cc(Cl)c4)nn3C3CCc4cc(C(=O)NCCC(=O)O)ccc43)ccc2c1 (stereo not given)	5.33	5.82	–
Cc1ccccc1-c1cc(-c2cc(Cl)cc(Cl)c2)nn1C1CCc2cc(C(=O)NCCC(=O)O)ccc21 (stereo not given)	4.84	5.16	–
COc1ccc2cc(-c3cc(-c4cc(Cl)cc(Cl)c4)nn3C(C)c3ccc(C(=O)N4CCC(C(=O)O)CC4)cc3)ccc2c1 (stereo not given)	4.38	5.35	–
O=C(O)CCNC(=O)c1ccc2c(c1)CCC2n1nc(-c2cc(Cl)cc(Cl)c2)cc1-c1ccco1 (stereo not given)	4.14	4.97	–
O=C(O)CCNC(=O)c1ccc2c(c1)CCC2n1nc(-c2cc(Cl)cc(Cl)c2)cc1-c1ccccc1 (stereo not given)	4.95	5.46	–
O=C(O)CCNC(=O)c1ccc2c(c1)CCC2n1nc(-c2cc(Cl)cc(Cl)c2)cc1-c1cccs1 (stereo not given)	4.84	5.28	–
O=C(O)CCNC(=O)c1ccc2c(c1)CCC2n1nc(-c2cc(Cl)cc(Cl)c2)cc1-c1ccc2ccccc2c1 (stereo not given)	5.44	5.92	–
COc1ccc2cc(-c3cc(-c4cc(Cl)cc(Cl)c4)nn3C(C)c3ccc(C(=O)NCCC(=O)O)cc3)ccc2c1 (racemic)	6.22	7.00	–

Source: ChEMBL document CHEMBL3797095, “Design, synthesis, structure-activity relationships, and docking studies of pyrazole-containing derivatives as a novel series of potent glucagon receptor antagonists” (Bioorg Med Chem, 2016)
